Reference: ChEMBL document CHEMBL4251567 (Eur J Med Chem, 2018)

Legend:
[1] = biological target: Histone deacetylase; experiment: Inhibition of HDAC in human HeLa-S3 cell lysates preincubated for 15 mins followed by HDAC-Glo substrate addition measured after 35 mins by fluorimetric method; type: protein assay
[2] = biological target: Histone deacetylase 1 (Homo sapiens) (UniProt Q13547); experiment: Inhibition of HDAC1 in human HeLa-S3 cell lysates assessed as remaining activity at 1.6 x 10^-4 M preincubated for 15 mins followed by HDAC-Glo substrate addition measured after 30 to 40 mins by […] relative to control
In short: (§1)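 HDAC1 was captured from HeLa-S3 lysate (100 μg/mL) onto wells precoated with anti-HDAC1 antibody (10 μg/mL, carbonate buffer pH 9.4) and milk-blocked, 1 h at 4 °C, then washed. Inhibitor in DMSO was added in HDAC-Glo buffer for 15 min at room temperature. HDAC-Glo reagent was added and luminescence read after 30-40 min. Concentrations are final. No-antibody background subtracted; % of DMSO control.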

[3] = biological target: Histone deacetylase 3 (Homo sapiens) (UniProt O15379); experiment: Inhibition of HDAC3 in human HeLa-S3 cell lysates assessed as remaining activity at 2 x 10^-5 M preincubated for 15 mins followed by HDAC-Glo substrate addition measured after 30 to 40 mins by […] relative to control
In short: (§2)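 Antibody-capture (ELISA-type) assay: HDAC antibody coated in carbonate/bicarbonate buffer pH 9.4, wells blocked with 5% milk in TBST. HeLa-S3 lysate added at 1 mg/mL for HDAC3, 1 h at 4 °C, then washed. Inhibitor in DMSO preincubated 15 min at RT in HDAC-Glo buffer. HDAC-Glo reagent added, luminescence read after 30-40 min. Concentrations are final. Background = no-antibody well; activity given as % of DMSO control.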

[4] = biological target: Histone deacetylase 3 (Homo sapiens) (UniProt O15379); experiment: Inhibition of HDAC3 in human HeLa-S3 cell lysates assessed as remaining activity at 1.6 x 10^-4 M preincubated for 15 mins followed by HDAC-Glo substrate addition measured after 30 to 40 mins by […] relative to control; in short: as §2
[5] = biological target: Histone deacetylase 1 (Homo sapiens) (UniProt Q13547); experiment: Inhibition of HDAC1 in human HeLa-S3 cell lysates assessed as remaining activity at 8 x 10^-5 M preincubated for 15 mins followed by HDAC-Glo substrate addition measured after 30 to 40 mins by […] relative to control
[6] = biological target: Histone deacetylase 1 (Homo sapiens) (UniProt Q13547); experiment: Inhibition of HDAC1 in human HeLa-S3 cell lysates assessed as remaining activity at 2 x 10^-5 M preincubated for 15 mins followed by HDAC-Glo substrate addition measured after 30 to 40 mins by […] relative to control; in short: as §1
[7] = biological target: Histone deacetylase 3 (Homo sapiens) (UniProt O15379); experiment: Inhibition of HDAC3 in human HeLa-S3 cell lysates assessed as remaining activity at 8 x 10^-5 M preincubated for 15 mins followed by HDAC-Glo substrate addition measured after 30 to 40 mins by […] relative to control; in short: as §2
[8] = biological target: Histone deacetylase 1 (Homo sapiens) (UniProt Q13547); experiment: Inhibition of HDAC1 in human HeLa-S3 cell lysates assessed as remaining activity at 4 x 10^-5 M preincubated for 15 mins followed by HDAC-Glo substrate addition measured after 30 to 40 mins by […] relative to control; in short: as §1
[9] = biological target: Histone deacetylase 3 (Homo sapiens) (UniProt O15379); experiment: Inhibition of HDAC3 in human HeLa-S3 cell lysates assessed as remaining activity at 1 x 10^-5 M preincubated for 15 mins followed by HDAC-Glo substrate addition measured after 30 to 40 mins by […] relative to control; in short: as §2
[10] = biological target: Histone deacetylase 2 (Homo sapiens) (UniProt Q92769); experiment: Inhibition of HDAC2 in human HeLa-S3 cell lysates assessed as remaining activity at 1.6 x 10^-4 M preincubated for 15 mins followed by HDAC-Glo substrate addition measured after 30 to 40 mins by […] relative to control
In short: (§3)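 Same antibody-capture format as the other class I isoforms. HeLa-S3 lysate added at 100 μg/mL for HDAC1 and HDAC2, 1 h at 4 °C, then washed. Inhibitor in DMSO preincubated 15 min at RT; HDAC-Glo reagent added and luminescence read after 30-40 min. Concentrations are final. Signal corrected against a well without antibody; activity expressed as % of DMSO control.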

[11] = biological target: Histone deacetylase 2 (Homo sapiens) (UniProt Q92769); experiment: Inhibition of HDAC2 in human HeLa-S3 cell lysates assessed as remaining activity at 8 x 10^-5 M preincubated for 15 mins followed by HDAC-Glo substrate addition measured after 30 to 40 mins by […] relative to control; in short: as §3
[12] = test system: U-937; experiment: Cytotoxicity against human U937 cells assessed as cell viability at 3.2 x 10^-5 M after 44 hrs by MTT assay relative to control; type: functional; conditions: U-937, 44 h, read-out: Activity
[13] = biological target: Histone deacetylase 1 (Homo sapiens) (UniProt Q13547); experiment: Inhibition of HDAC1 in human HeLa-S3 cell lysates assessed as remaining activity at 1 x 10^-5 M preincubated for 15 mins followed by HDAC-Glo substrate addition measured after 30 to 40 mins by fluorimetric method relative to control; in short: as §1
[14] = biological target: Histone deacetylase 3 (Homo sapiens) (UniProt O15379); experiment: Inhibition of HDAC3 in human HeLa-S3 cell lysates assessed as remaining activity at 4 x 10^-5 M preincubated for 15 mins followed by HDAC-Glo substrate addition measured after 30 to 40 mins by […] relative to control; in short: as §2
[15] = biological target: Histone deacetylase 2 (Homo sapiens) (UniProt Q92769); experiment: Inhibition of HDAC2 in human HeLa-S3 cell lysates assessed as remaining activity at 2 x 10^-5 M preincubated for 15 mins followed by HDAC-Glo substrate addition measured after 30 to 40 mins by fluorimetric method relative to control; in short: as §3
[16] = biological target: Histone deacetylase 2 (Homo sapiens) (UniProt Q92769); experiment: Inhibition of HDAC2 in human HeLa-S3 cell lysates assessed as remaining activity at 4 x 10^-5 M preincubated for 15 mins followed by HDAC-Glo substrate addition measured after 30 to 40 mins by […] relative to control; in short: as §3
[17] = biological target: T1, Histone deacetylase 8 (Homo sapiens) (UniProt Q9BY41); experiment: Inhibition of human recombinant full-length C-terminal His-tagged HDAC8 expressed in baculovirus infected Sf9 insect cell assessed as remaining activity at 4 x 10^-7 M preincubated for 15 mins followed by HDAC-Glo substrate addition measured after 30 mins by fluorimetric method rel;ative to control
T1 sequence (whole entry): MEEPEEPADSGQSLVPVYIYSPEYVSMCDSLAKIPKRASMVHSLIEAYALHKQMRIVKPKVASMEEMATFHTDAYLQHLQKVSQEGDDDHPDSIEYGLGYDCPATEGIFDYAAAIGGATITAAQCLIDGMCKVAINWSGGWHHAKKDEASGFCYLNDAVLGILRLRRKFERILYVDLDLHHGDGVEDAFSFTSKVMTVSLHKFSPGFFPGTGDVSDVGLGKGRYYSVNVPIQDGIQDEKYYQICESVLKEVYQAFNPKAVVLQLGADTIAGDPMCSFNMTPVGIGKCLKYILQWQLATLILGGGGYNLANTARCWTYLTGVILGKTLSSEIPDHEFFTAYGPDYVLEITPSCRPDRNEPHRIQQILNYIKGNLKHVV
In short: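 Recombinant HDAC8 (75 ng) preincubated 15 min at RT with inhibitor in DMSO in HDAC-Glo buffer. HDAC-Glo reagent added and luminescence read 30 min later. Background taken from a reaction without enzyme; activity as % of DMSO control.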

Chain of Histone deacetylase 1 (Homo sapiens) (Q13547 whole entry): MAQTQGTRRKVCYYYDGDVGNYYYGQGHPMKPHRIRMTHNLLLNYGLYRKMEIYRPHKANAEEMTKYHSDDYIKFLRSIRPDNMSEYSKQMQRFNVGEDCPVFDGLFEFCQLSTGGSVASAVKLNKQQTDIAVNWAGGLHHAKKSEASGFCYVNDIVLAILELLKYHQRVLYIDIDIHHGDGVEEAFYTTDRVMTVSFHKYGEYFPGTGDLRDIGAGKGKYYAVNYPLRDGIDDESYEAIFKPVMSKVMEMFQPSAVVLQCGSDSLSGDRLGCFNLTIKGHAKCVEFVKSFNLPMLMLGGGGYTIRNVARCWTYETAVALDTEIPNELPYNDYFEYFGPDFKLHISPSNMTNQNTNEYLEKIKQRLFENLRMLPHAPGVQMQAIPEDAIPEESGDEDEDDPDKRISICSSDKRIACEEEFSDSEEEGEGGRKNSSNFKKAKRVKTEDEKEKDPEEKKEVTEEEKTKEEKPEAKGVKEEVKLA
Chain of Histone deacetylase 3 (Homo sapiens) (O15379 whole entry): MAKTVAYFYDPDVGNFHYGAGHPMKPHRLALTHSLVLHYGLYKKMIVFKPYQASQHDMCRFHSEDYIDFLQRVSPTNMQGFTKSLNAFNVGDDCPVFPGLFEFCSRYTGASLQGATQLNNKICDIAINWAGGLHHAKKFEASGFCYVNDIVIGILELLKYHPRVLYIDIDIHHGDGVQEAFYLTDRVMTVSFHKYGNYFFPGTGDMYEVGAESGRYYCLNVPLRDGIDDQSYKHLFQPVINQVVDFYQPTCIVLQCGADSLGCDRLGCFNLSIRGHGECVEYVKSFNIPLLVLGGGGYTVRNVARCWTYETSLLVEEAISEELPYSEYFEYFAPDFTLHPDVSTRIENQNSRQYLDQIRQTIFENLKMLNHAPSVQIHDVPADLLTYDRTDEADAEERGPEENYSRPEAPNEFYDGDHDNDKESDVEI
Chain of Histone deacetylase 2 (Homo sapiens) (Q92769 whole entry, canonical isoform): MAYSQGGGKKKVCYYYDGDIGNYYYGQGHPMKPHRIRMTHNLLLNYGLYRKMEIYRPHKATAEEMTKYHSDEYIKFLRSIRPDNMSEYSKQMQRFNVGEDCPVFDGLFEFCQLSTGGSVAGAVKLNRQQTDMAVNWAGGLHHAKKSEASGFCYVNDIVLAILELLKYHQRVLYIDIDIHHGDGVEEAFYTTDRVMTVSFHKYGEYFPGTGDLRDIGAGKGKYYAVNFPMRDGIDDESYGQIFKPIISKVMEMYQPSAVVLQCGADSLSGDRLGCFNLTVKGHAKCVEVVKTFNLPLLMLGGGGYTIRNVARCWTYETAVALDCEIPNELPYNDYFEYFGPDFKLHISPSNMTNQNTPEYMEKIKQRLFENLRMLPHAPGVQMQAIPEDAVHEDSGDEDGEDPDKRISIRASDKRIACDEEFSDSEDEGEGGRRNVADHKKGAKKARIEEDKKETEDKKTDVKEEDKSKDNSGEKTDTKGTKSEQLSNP

SMILES | IC50 [1] | Activity [2] | Activity [3] | Activity [4] | Activity [5] | Activity [6] | Activity [7] | Activity [8] | Activity [9] | Activity [10] | Activity [11] | viability at 32 µM [12] | Activity [13] | Activity [14] | Activity [15] | Activity [16] | Activity [17]
O=C(CCC(CCCC(=O)Nc1ccccc1)Cc1ccccc1)NO (racemic) | 62 µM | 16% | 63% | 19% | 27% | 58% | 33% | 44% | 87% | 20% | 27% | 49% | 75% | 55% | 60% | 47% | –
CCCCCCC(CCCC(=O)Nc1ccccc1)CCC(=O)NO (centres undefined) | 60 µM | 13% | 56% | 5% | 26% | 67% | 25% | 46% | 88% | 16% | 31% | 28% | 83% | 42% | 73% | 46% | –
O=C(CC[C@H](CCCC(=O)Nc1ccccc1)Cc1ccccc1)NO | – | 17% | 67% | 15% | 32% | 68% | 33% | 50% | 76% | 22% | 37% | – | 84% | 48% | 74% | 56% | 28%
CCC(CCCC(=O)Nc1ccccc1)CCC(=O)NO (centres undefined) | 14 µM | – | – | – | – | – | – | – | – | – | – | – | – | – | – | – | 25%
